The source made the active and inactive calls. The rule behind the calls is not given here.
Columns and labels:
[1] = target: Protein kinase C delta type (Homo sapiens, UniProt Q05655); assay: Activation of PKCdelta (unknown origin) using phosphatidylserine […]
In short: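 PKCdelta assayed in vitro by phosphorylation of a PKC peptide substrate, with 0.05 mg/mL phosphatidylserine and no diacylglycerol so stimulation could be seen. Compounds serially diluted at semilogarithmic intervals, twelve points from 10 µM. Reaction started by adding ATP.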

Keratinocyte [2] = assay: Induction of IL-8 release in human primary epidermal keratinocytes after 6 hrs by HTRF assay in presence of PKC inhibitor bisindolylmaleimide 1; format: functional, cell-based
Keratinocyte [3] = assay: Induction of TNFalpha release in human primary epidermal keratinocytes after 6 hrs in presence of PKC inhibitor bisindolylmaleimide 1; format: functional, cell-based
[4] = Induction of oxidative burst in polymorphonuclear leukocytes (unknown origin) isolated from buffy coat at 10 uM after 40 mins by fluorescence assay in presence of PKC inhibitor bisindolylmaleimide 1; format: functional, cell-based
[5] = Induction of necrosis in human HeLa cells after 30 mins by resazurin assay; format: cell-based; details: read-out: LC50
In short: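 HeLa cells exposed to increasing ester concentrations up to 400 µM for 30 min at 37 °C. Remaining metabolic activity then read with a resazurin-based dye. LC50 is the concentration causing 50% loss of metabolic activity.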

Keratinocyte [6] = assay: Induction of IL-8 release in human primary epidermal keratinocytes after 6 hrs by HTRF assay; format: functional, cell-based
Keratinocyte [7] = assay: Induction of TNFalpha release in human primary epidermal keratinocytes after 6 hrs; format: functional, cell-based
In short: (§1)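 Human adult log-phase primary epidermal keratinocytes subcultured at 10,000 cells/well. Incubated with titrated compound for 6 h at 37 °C in humidified 95% air/5% CO2. Secreted cytokines quantified on 4-spot cytokine plates. EC50 is the concentration giving 50% of the maximum effect of the ingenol mebutate reference. Emax is maximal response relative to that reference.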

[8] = Induction of oxidative burst in polymorphonuclear leukocytes (unknown origin) isolated from buffy coat after 40 mins by fluorescence assay; format: functional, cell-based
In short: (§2)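 PMN isolated and purified from fresh buffy coats, then incubated 40 min at ambient temperature with titrated compound (top concentration 10 µM) premixed with hydroethidine. Respiratory burst read as fluorescence in relative light units, emission 579 nm, excitation 485 nm. EC50 and Emax are expressed relative to the maximum effect of the ingenol mebutate reference.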

[9] = Chemical stability of the compound in aqueous buffer assessed as drug recovery after 16 hrs at pH 7.4 by HPLC analysis; format: physicochemical; details: read-out: Drug recovery
In short: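 DMSO stock diluted with pre-heated (37 °C) aqueous buffer pH 7.4 to at most 30% v/v organic content, then shaken. Held in the HPLC autosampler at 37 °C, first injected within 5 min, then injected repeatedly over 16 h. Recovery taken from the fall in compound peak area, UV detection normally at 270 nm.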

Keratinocyte [10] = assay: Induction of IL-8 release in human primary epidermal keratinocytes after 6 hrs by HTRF assay relative to ingenol mebutate; format: functional
Keratinocyte [11] = assay: Induction of TNFalpha release in human primary epidermal keratinocytes after 6 hrs relative to ingenol mebutate; format: functional; in short: as §1
[12] = Induction of oxidative burst in polymorphonuclear leukocytes (unknown origin) isolated from buffy coat at 10 uM after 40 mins by fluorescence assay relative to ingenol mebutate; format: functional; in short: as §2
[13] = Dissociation constant, pKa of the compound; format: physicochemical

Protein kinase C delta type, sequence (Q05655 whole entry): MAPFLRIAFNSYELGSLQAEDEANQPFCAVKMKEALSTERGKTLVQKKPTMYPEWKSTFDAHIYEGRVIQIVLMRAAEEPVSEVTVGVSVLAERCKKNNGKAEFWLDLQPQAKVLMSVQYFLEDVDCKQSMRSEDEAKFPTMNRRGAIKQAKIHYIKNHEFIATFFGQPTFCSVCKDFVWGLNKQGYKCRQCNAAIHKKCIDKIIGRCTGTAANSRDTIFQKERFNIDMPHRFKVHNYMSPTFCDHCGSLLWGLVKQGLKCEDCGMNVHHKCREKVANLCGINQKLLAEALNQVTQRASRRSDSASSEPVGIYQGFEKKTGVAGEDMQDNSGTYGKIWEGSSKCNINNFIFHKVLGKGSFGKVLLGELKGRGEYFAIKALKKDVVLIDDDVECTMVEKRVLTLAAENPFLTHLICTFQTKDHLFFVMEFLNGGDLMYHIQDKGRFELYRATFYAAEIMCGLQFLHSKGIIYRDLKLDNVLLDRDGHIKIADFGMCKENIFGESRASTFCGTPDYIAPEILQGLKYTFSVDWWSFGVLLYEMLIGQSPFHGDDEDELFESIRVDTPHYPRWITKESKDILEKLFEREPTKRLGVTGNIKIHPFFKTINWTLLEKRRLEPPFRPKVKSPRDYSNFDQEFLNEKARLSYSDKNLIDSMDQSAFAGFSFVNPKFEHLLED

Structure (SMILES)	EC50 ([1]; read-out: EC50)	Activity (Keratinocyte [2])	Activity (Keratinocyte [3])	Activity [4]	CC50 at 0.5 h [5]	EC50 (Keratinocyte [6])	EC50 (Keratinocyte [7])	EC50 [8]	remaining at 16 h [9]	Emax (Keratinocyte [10])	Emax (Keratinocyte [11])	Emax at 10 µM [12]	EC50 [1]	pKa [13]
C/C=C(/C)C(=O)O[C@H]1C(C)=C[C@]23C(=O)[C@@H](C=C(CO)[C@@H](O)[C@]12O)[C@H]1[C@@H](C[C@H]3C)C1(C)C [INGENOL MEBUTATE]	4.1 nM	inactive	inactive	inactive	230000 nM	10.3 nM	11.2 nM	8.7 nM	60%					
CO/N=C(\C(=O)O[C@H]1C(C)=C[C@]23C(=O)[C@@H](C=C(CO)[C@@H](O)[C@]12O)[C@H]1[C@@H](C[C@H]3C)C1(C)C)c1ccccc1	10.6 nM				92000 nM	147 nM	1600 nM	49 nM	68%	54%	52%	120%		
CCCCCCCCCC(=O)O[C@H]1C(C)=C[C@]23C(=O)[C@@H](C=C(CO)[C@@H](O)[C@]12O)[C@H]1[C@@H](C[C@H]3C)C1(C)C	5.3 nM				117000 nM	8 nM	11 nM	10 nM		94%	96%	137%		
C/C=C(/C)C(=O)O[C@H]1C(C)=C[C@@]23C(=O)[C@H]([C@H]4[C@@H](C[C@H]2C)C4(C)C)[C@H](F)C(CO)=C[C@]13O						1130 nM	1210 nM	1240 nM	> 95%	57%	67%		Not Active	
CC1=C[C@]23C(=O)[C@@H](C=C(CO)[C@@H](O)[C@]2(O)[C@H]1OC(=O)C1(C)CCCCC1)[C@H]1[C@@H](C[C@H]3C)C1(C)C	2.9 nM				61000 nM	22 nM	13 nM	7.6 nM	70%	52%	62%	127%		
CCCCCCCCCCCCCCCC(=O)O[C@H]1C(C)=C[C@]23C(=O)[C@@H](C=C(CO)[C@@H](O)[C@]12O)[C@H]1[C@@H](C[C@H]3C)C1(C)C	4.7 nM				400000 nM	7.3 nM	8.4 nM	28 nM		109%	115%	106%		
C/C=C(/C(=O)O[C@H]1C(C)=C[C@]23C(=O)[C@@H](C=C(CO)[C@@H](O)[C@]12O)[C@H]1[C@@H](C[C@H]3C)C1(C)C)c1ccccc1	5.2 nM				103000 nM	3.8 nM	4.9 nM	7.4 nM	72%	97%	110%	126%		
C/C=C(\C)C(=O)O[C@H]1C(C)=C[C@]23C(=O)[C@@H](C=C(CO)[C@@H](O)[C@]12O)[C@H]1[C@@H](C[C@H]3C)C1(C)C					237000 nM	112 nM		7.5 nM	45%	75%	81%	92%		5.02
CC1=C[C@]23C(=O)[C@@H](C=C(CO)[C@@H](O)[C@]2(O)[C@H]1OC(=O)C(C)=C(C)C)[C@H]1[C@@H](C[C@H]3C)C1(C)C	5.3 nM				174000 nM	8.6 nM	8 nM	5.9 nM	75%	102%	97%	106%		
C/C=C(/C)C(=O)O														4.3
CC1=C[C@]23C(=O)[C@@H](C=C(CO)[C@@H](O)[C@]2(O)[C@H]1OC(=O)C12C[C@@H]4C[C@@H](C[C@H]1C4)C2)[C@H]1[C@@H](C[C@H]3C)C1(C)C					77000 nM	27 nM	36 nM	8.3 nM	70%	65%	55%	136%		
C=C(C)C(=O)O[C@H]1C(C)=C[C@]23C(=O)[C@@H](C=C(CO)[C@@H](O)[C@]12O)[C@H]1[C@@H](C[C@H]3C)C1(C)C					406000 nM	246 nM	213 nM	6.1 nM	20%	74%	77%	114%		
CCC(CC)C(=O)O[C@H]1C(C)=C[C@]23C(=O)[C@@H](C=C(CO)[C@@H](O)[C@]12O)[C@H]1[C@@H](C[C@H]3C)C1(C)C	4.5 nM				86000 nM	43 nM	27 nM	6.3 nM	60%	59%	62%	109%		

From ChEMBL document CHEMBL2429727, “Syntheses, biological evaluation and SAR of ingenol mebutate analogues for treatment of actinic keratosis and non-melanoma skin cancer” (Bioorg Med Chem Lett, 2013)
